Measured values: ChEMBL document CHEMBL1123867, “Anticonvulsant O-alkyl sulfamates. 2,3:4,5-Bis-O-(1-methylethylidene)-beta-D-fructopyranose sulfamate and related compounds” (1987)
The source made the active and inactive calls.

Tests used:
Mus musculus [1] = test: Anticonvulsant activity by using a standard maximal electroshock test (MES) in mice, by 100 mg/kg intraperitoneal administration of the compound; I =inactive; format: functional, organism-based; set-up: dose 100 mg/kg
Method in brief: (§1)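 Supramaximal electroshock: 50-mA current (60 Hz, 0.20 s) via corneal electrodes induced hind-limb tonic extension; inhibition of this component scored as activity. Mice dosed ip and/or po in aqueous solution or suspension (ca. 0.1% Tween 80, distilled water). Tested at 30, 60, 120 and 240 min (sometimes 45 min); ten mice per time point.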

Mus musculus [2] = test: Anticonvulsant activity by using a standard maximal electroshock test (MES) in mice, by 100 mg/kg intraperitoneal administration of the compound; i =inactive; format: functional, organism-based; set-up: dose 100 mg/kg; method in brief: as §1
Mus musculus [3] = test: Anticonvulsant activity by using a standard maximal electroshock test (MES) in mice, by 100 mg/kg intraperitoneal administration; i=inactive; format: functional, organism-based; set-up: dose 100 mg/kg; method in brief: as §1
Mus musculus [4] = test: Anticonvulsant activity by using a standard maximal electroshock test (MES) in mice, by 200 mg/kg intraperitoneal administration of the compound; I=inactive, 0-10% block; format: functional, organism-based; set-up: dose 200 mg/kg; method in brief: as §1
Mus musculus [5] = test: Anticonvulsant activity by using a standard maximal electroshock test (MES) in mice, by 400 mg/kg peroral administration of the compound; I=inactive, 0-10% block; format: functional, organism-based; set-up: dose 400 mg/kg; method in brief: as §1
Mus musculus [6] = test: Percentage block of the hind-limb tonic-extensor seizure was determined after application of an electric shock to mice for 60 min followed by 200 mg/kg intraperitoneal dose; format: functional
Method in brief: (§2)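 Mouse MES test: supramaximal seizure from a 50-mA current (60 Hz, 0.20-s) through corneal electrodes. […] Ten mice per time point. Compound given in aqueous solution or in suspension in ca. 0.1% Tween 80 and distilled water. Free food and water except during testing.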

Mus musculus [7] = test: Percentage block of the hind-limb tonic-extensor seizure was determined after application of an electric shock to mice for 60 min followed by 400 mg/kg peroral dose; format: functional; details: route oral; method in brief: as §2
Mus musculus [8] = test: Percentage block of the hind-limb tonic-extensor seizure was determined after application of an electric shock to mice for 120 min followed by 200 mg/kg intraperitoneal dose; format: functional; method in brief: as §1
Mus musculus [9] = test: Percentage block of the hind-limb tonic-extensor seizure was determined after application of an electric shock to mice for 120 min followed by 400 mg/kg peroral dose; format: functional; details: route oral; method in brief: as §1
Mus musculus [10] = test: Percentage block of the hind-limb tonic-extensor seizure was determined after application of an electric shock to mice for 30 min followed by 200 mg/kg intraperitoneal dose; format: functional; method in brief: as §1
Mus musculus [11] = test: Percentage block of the hind-limb tonic-extensor seizure was determined after application of an electric shock to mice for 30 min followed by 400 mg/kg peroral dose; format: functional; details: route oral; method in brief: as §1
Mus musculus [12] = test: Percentage block of the hind-limb tonic-extensor seizure was determined after application of an electric shock to mice for 240 min followed by 200 mg/kg intraperitoneal dose; format: functional; method in brief: as §1
Mus musculus [13] = test: Percentage block of the hind-limb tonic-extensor seizure was determined after application of an electric shock to mice for 240 min followed by 400 mg/kg peroral dose; format: functional; details: route oral; method in brief: as §1
Mus musculus [14] = test: Anticonvulsant activity by using a standard maximal electroshock test (MEST) in mice, by 100 mg/kg intraperitoneal administration of the compound; I=inactive; format: functional, organism-based; set-up: dose 100 mg/kg
Method in brief: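 Threshold electroshock: 8-mA current (60 Hz, 0.25 s) via ear-clip electrodes, the CS97 in these mice, induced hind-limb tonic extension; inhibition scored as activity. Mice given drug intraperitoneally in aqueous solution or suspension (ca. 0.1% Tween 80, distilled water). Tested at 30 min, sometimes also 240 min; ten mice per time point.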

Mus musculus [15] = test: Anticonvulsant activity by using a standard maximal electroshock test (MES) in mice, by intraperitoneal administration of the compound; format: functional; details: ip; method in brief: as §1
Mus musculus [16] = test: Anticonvulsant activity following p.o. administration by standard maximal electroshock test in mice.; format: functional; details: po; method in brief: as §1
Mus musculus [17] = test: Percentage block of the hind-limb tonic-extensor seizure was determined after application of an electric shock to mice for 30 min followed by 50 mg/kg intraperitoneal dose; format: functional; method in brief: as §1
Mus musculus [18] = test: Percentage block of the hind-limb tonic-extensor seizure was determined after application of an electric shock to mice for 60 min followed by 50 mg/kg intraperitoneal dose; format: functional; method in brief: as §2
Mus musculus [19] = test: Percentage block of the hind-limb tonic-extensor seizure was determined after application of an electric shock to mice for 120 min followed by 100 mg/kg peroral dose; format: functional; details: route oral; method in brief: as §1
Mus musculus [20] = test: Percentage block of the hind-limb tonic-extensor seizure was determined after application of an electric shock to mice for 30 min followed by 100 mg/kg peroral dose; format: functional; details: route oral; method in brief: as §1
Mus musculus [21] = test: Percentage block of the hind-limb tonic-extensor seizure was determined after application of an electric shock to mice for 120 min followed by 50 mg/kg intraperitoneal dose; format: functional; method in brief: as §1
Mus musculus [22] = test: Percentage block of the hind-limb tonic-extensor seizure was determined after application of an electric shock to mice for 240 min followed by 100 mg/kg peroral dose; format: functional; details: route oral; method in brief: as §1
Mus musculus [23] = test: Percentage block of the hind-limb tonic-extensor seizure was determined after application of an electric shock to mice for 240 min followed by 50 mg/kg intraperitoneal dose; format: functional; method in brief: as §1
Mus musculus [24] = test: Percentage block of the hind-limb tonic-extensor seizure was determined after application of an electric shock to mice for 60 min followed by 100 mg/kg peroral dose; format: functional; details: route oral; method in brief: as §2
Mus musculus [25] = test: Percentage block of the hind-limb tonic-extensor seizure was determined after application of an electric shock to mice for 60 min followed by 10 mg/kg intraperitoneal dose; format: functional; method in brief: as §1
Mus musculus [26] = test: Percentage block of the hind-limb tonic-extensor seizure was determined after application of an electric shock to mice for 60 min followed by 15 mg/kg peroral dose; format: functional; details: route oral; method in brief: as §2
Mus musculus [27] = test: Percentage block of the hind-limb tonic-extensor seizure was determined after application of an electric shock to mice for 120 min followed by 10 mg/kg intraperitoneal dose; format: functional; method in brief: as §1
Mus musculus [28] = test: Percentage block of the hind-limb tonic-extensor seizure was determined after application of an electric shock to mice for 120 min followed by 15 mg/kg peroral dose; format: functional; details: route oral; method in brief: as §1
Mus musculus [29] = test: Percentage block of the hind-limb tonic-extensor seizure was determined after application of an electric shock to mice for 30 min followed by 10 mg/kg intraperitoneal dose; format: functional; method in brief: as §1
Mus musculus [30] = test: Percentage block of the hind-limb tonic-extensor seizure was determined after application of an electric shock to mice for 30 min followed by 15 mg/kg peroral dose; format: functional; details: route oral; method in brief: as §1
Mus musculus [31] = test: Percentage block of the hind-limb tonic-extensor seizure was determined after application of an electric shock to mice for 240 min followed by 10 mg/kg intraperitoneal dose; format: functional; method in brief: as §1
Mus musculus [32] = test: Percentage block of the hind-limb tonic-extensor seizure was determined after application of an electric shock to mice for 240 min followed by 15 mg/kg peroral dose; format: functional; details: route oral; method in brief: as §1

`CC1(C)OC2C(OS(N)(=O)=O)C3(COC(C)(C)O3)OC[C@H]2O1` (some centres undefined) was tested, and the ED50 (Mus musculus [1]) was “inactive”.
With `NS(=O)(=O)OCC1(O)OC[C@@H](O)[C@@H](O)C1O` (some centres undefined) the ED50 (Mus musculus [2]) was “inactive”.
For `CC1(C)OC2C3OC(C)(C)O[C@]3(COC(=O)Nc3ccccc3)OC[C@H]2O1` (some centres undefined), the ED50 (Mus musculus [3]) was “inactive”, the ED50 (Mus musculus [4]) was “inactive” and the ED50 (Mus musculus [5]) was “inactive”. It also gave a Block (Mus musculus [6]) of 0%, a Block (Mus musculus [7]) of 0% and a Block (Mus musculus [8]) of 0%. The Block (Mus musculus [9]) was 0%, the Block (Mus musculus [10]) was 0% and the Block (Mus musculus [11]) was 0%. It also gave a Block (Mus musculus [12]) of 0% and a Block (Mus musculus [13]) of 0%.
With `CC1(C)OC2C3OC(C)(C)O[C@]3(COC(N)=O)OC[C@H]2O1` (some centres undefined) the ED50 (Mus musculus [14]) was “inactive”.
Work on `NS(=O)(=O)OCC1CCc2ccccc2C1` (centres undefined) yielded an ED50 (Mus musculus [15]) of 56 mg/kg, an ED50 (Mus musculus [16]) of 82 mg/kg and a Block (Mus musculus [17]) of 30%. For the same compound, the Block (Mus musculus [18]) was 50%, the Block (Mus musculus [19]) was 80% and the Block (Mus musculus [20]) was 80%. It also gave a Block (Mus musculus [21]) of 0%, a Block (Mus musculus [22]) of 30% and a Block (Mus musculus [23]) of 0%. It also gave a Block (Mus musculus [24]) of 80%.
With `O=C1NC(=O)C(c2ccccc2)(c2ccccc2)N1` [PHENYTOIN] the ED50 (Mus musculus [15]) was 10 mg/kg, the ED50 (Mus musculus [16]) was 10 mg/kg and the Block (Mus musculus [25]) was 60%. It also gave a Block (Mus musculus [26]) of 80%, a Block (Mus musculus [27]) of 80% and a Block (Mus musculus [28]) of 70%. The Block (Mus musculus [29]) was 60%, the Block (Mus musculus [30]) was 50% and the Block (Mus musculus [31]) was 70%. For the same compound, the Block (Mus musculus [32]) was 30%.
